# DYRK1A inh – Dyrk1A (rat) kinase inhibition. ADP-Glo luminescence, NFATc1 peptide. inhibition, % at 12.5 µM. 310,000 compounds, 0.43% hits;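 note: plate controls were vehicle with enzyme for no effect and no enzyme for full effect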
# CDK5 p35 inh – CDK5/p35 (human) kinase inhibition. Q00535+Q15078. Recombinant CDK5/p35, ADP-Glo luminescence, 60 min. inhibition, % at 10 µM. 330,000 compounds, 0.01% hits. AID 488839;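 active = highest replicate inhibition of at least 50% and at least 75% of replicates reaching 50%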;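 note: plate controls were DMSO neutral control for no effect and GW8510 at 10 µM for full effect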
# dFosB act – enhances mouse delta FosB homodimer DNA binding; P13346; purified delta FosB, TAMRA-CDK5 oligo fluorescence polarization; percent of positive-control signal above neutral wells; activation, % at 25 µM; 340,000 compounds, 0.99% hits;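 active = mean activation above about 17%, with every replicate also reaching it, limit read from the data, passing the limit was not always enough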
# SR-BI uptake up – activators of SR-BI mediated HDL lipid uptake. CHO ldlA[mSR-BI] cells, DiI-HDL uptake fluorescence, 3 h; 100 = double the neutral-control signal. activation, % at 12.5 µM. 320,000 compounds, 0.096% hits. AID 504775;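 active = mean replicate activation of at least 60% and every replicate at or above 60%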;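 note: 0% = median plate neutral-control signal and 100% = twice that signal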
#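 System: CHO ldlA[mSR-BI] cells / Medium: HEPES-buffered (25 mM, pH 7.4) F12 plus 0.5% BSA / Probe or stimulus: labelled HDL, 10 µg/mL / Doses: single compound concentration, delivered by pin transfer / Schedule: 3 h, 37 °C / Measured by: DiI fluorescence, bottom read / Measure: cell-associated DiI fluorescence as measure of HDL uptake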
# SR-BI DiI inh – mouse SR-BI HDL lipid transfer inhibition; AID 488896; inhibition, % at 12.5 µM; 320,000 compounds, 0.96% hits; ldlA[mSR-BI] CHO cells, DiI-HDL uptake fluorescence, 3 h;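 active = mean replicate inhibition of at least 70% and a set share of replicates each scoring 70 or more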;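 note: 0% = median of neutral control wells and 100% = median of positive control wells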
# NSD2 inh – NSD2 (human) methyltransferase inhibition; inhibition, % at 12.5 µM; AID 743445; NSD2 peptide methylation, AlphaScreen, 120 min; 310,000 compounds, 0.54% hits; O96028
# Target sequence (O96028 whole entry, looked up): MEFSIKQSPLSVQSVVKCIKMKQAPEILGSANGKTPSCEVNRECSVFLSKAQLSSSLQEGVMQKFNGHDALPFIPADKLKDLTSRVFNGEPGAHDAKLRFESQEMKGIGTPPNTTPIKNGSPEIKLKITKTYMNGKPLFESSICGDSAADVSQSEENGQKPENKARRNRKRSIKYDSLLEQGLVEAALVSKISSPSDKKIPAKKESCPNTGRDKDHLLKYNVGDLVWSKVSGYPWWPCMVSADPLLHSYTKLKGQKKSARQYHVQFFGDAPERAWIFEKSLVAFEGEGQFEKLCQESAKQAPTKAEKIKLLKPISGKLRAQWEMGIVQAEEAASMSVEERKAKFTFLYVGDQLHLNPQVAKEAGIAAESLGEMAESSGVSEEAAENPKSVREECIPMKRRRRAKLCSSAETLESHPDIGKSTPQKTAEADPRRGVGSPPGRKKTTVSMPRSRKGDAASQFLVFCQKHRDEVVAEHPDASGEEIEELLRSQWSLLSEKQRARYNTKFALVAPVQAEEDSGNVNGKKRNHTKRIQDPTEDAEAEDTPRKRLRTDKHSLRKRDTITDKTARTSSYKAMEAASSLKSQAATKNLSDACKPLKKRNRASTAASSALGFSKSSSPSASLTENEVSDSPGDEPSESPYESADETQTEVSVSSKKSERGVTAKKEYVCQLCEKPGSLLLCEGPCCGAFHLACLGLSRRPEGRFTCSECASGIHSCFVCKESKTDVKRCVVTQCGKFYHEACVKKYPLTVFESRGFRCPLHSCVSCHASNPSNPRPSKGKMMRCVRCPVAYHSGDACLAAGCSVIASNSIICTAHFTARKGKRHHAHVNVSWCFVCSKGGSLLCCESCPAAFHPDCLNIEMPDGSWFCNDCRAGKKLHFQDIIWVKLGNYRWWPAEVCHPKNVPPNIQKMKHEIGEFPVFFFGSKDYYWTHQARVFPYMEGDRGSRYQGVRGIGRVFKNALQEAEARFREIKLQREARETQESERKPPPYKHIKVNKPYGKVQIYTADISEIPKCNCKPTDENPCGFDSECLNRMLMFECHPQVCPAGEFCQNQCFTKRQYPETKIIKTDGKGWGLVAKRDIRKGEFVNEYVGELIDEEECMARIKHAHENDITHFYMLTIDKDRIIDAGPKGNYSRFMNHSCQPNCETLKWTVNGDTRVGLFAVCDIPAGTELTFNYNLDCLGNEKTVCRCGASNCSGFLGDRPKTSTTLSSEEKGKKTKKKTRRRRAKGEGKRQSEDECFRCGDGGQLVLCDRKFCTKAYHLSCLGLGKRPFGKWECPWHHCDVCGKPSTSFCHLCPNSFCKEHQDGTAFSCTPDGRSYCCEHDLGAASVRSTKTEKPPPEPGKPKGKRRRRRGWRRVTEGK
# Alpha artifact – counter-screen for NSD2 inhibitors: AlphaScreen artifacts; shares compounds with NSD2 inh; AlphaScreen artifact counterscreen, preloaded methylated H4 peptide; AC35, µM (top dose mostly 10 µM), for inactives: at the highest dose activity change, negative = signal loss; 1,500 compounds, 9.4% hits; call rule not given here
# * marks the source's active call; other numbers are inactive results; / = no result shown; + = active, no number. In the library only some 2.5% were active in any assay of this set; here they are far more common. Cut-off read from the data, not from the text of the source, unless noted: active = inhibition above about 50%; inactive = the rest.
SMILES,DYRK1A inh,CDK5 p35 inh,dFosB act,SR-BI uptake up,SR-BI DiI inh,NSD2 inh,Alpha artifact
Cc1ncc(/C=C2\C(=O)Nc3ccccc32)[nH]1,/,/,/,/,/,0.7,/
CCN(Cc1ccccc1)C(=O)CCCN1C(=O)COc2ccc(C)cc21,/,/,/,/,/,-4.1,/
O=C(NCCCN1CCOCC1)/C(=C/c1ccc(-c2cccc([N+](=O)[O-])c2)o1)NC(=O)c1ccccc1,/,/,/,/,/,4.8,/
COc1cc(/C=C2\SC(=S)N(NC(=O)c3ccccc3O)C2=O)ccc1O,16.8,-0.9,7.5,/,/,18.5,/
Cc1ccccc1NC(=O)OCc1cn(-c2ccc(Cl)cc2)nn1,1.6,-0.6,-2.3,9.0,-9.0,-2.6,/
CC1=C/C(=C(\c2cc(C)c(O)c(Br)c2)c2ccccc2S(=O)(=O)O)C=C(Br)C1=O,8.7,14.1,-0.7,1.0,-1.0,50.4*,7.81µM*
Cc1ncc(CO)c2c1Oc1nc(-c3ccccc3)nc(SCC(=O)N3CCOCC3)c1C2,3.0,1.4,-33.2,28.8,-28.8,78.6*,-10.2%
CC(=O)N[C@@H](Cc1c[nH]c2ccccc12)C(=O)OCC(=O)Nc1ccc(S(=O)(=O)N(C)C)cc1,-3.4,1.6,-7.6,4.4,-4.4,3.9,/
CCc1ccc(S(=O)(=O)/N=C2\C=C(Nc3cccc(C(=O)O)c3)C(=O)c3ccccc32)cc1,42.0,2.9,-11.8,11.5,-11.5,132.3*,9.25µM*
CC(=O)C1=C(O)C(=O)N(Cc2cccnc2)C1c1ccccc1 (stereo unspecified),-3.6,-0.9,0.5,6.2,-6.2,130.6*,-2.2%
CC1(C)Cc2ccccc2C2=NNC(=O)C2=N1,31.8,-0.4,-6.0,-11.7,11.7,106.1*,2.9%
CC(=O)c1ccc(N(CC(=O)NCCc2ccccc2)C(=O)c2csnn2)cc1,1.0,1.4,1.9,-8.2,8.2,70.4*,-0.9%
COc1cc(/C=C/[N+](=O)[O-])ccc1OCc1cccc(C(=O)O)c1,/,/,/,/,/,81.8*,-17.9%
CC(=O)c1cccc(NC(=O)c2csc(-n3nc(C)cc3C(F)(F)F)n2)c1,0.8,-11.1,-3.9,-1.2,1.2,125.5*,0.6%
CCCCN(CC)CCNC(=O)CN(C)S(=O)(=O)c1ccc2c(c1)c(=O)n(C)c(=O)n2C,1.8,0.7,-11.3,18.6,-18.6,60.9*,-3.9%
O=C(Nc1ccccc1)C1=C[C@@H](c2ccc(C(F)(F)F)cc2)C[C@@H](OCCCCO)O1,0.4,0.9,2.3,-24.6,24.6,/,/
COc1cccc(CN(C)C(=O)c2cc(COc3c(F)cccc3F)on2)c1,5.3,0.8,0.8,-3.7,3.7,99.1*,3.2%
CC1=Nc2cccc3cccc(c23)N1C,5.0,2.3,8.3,21.4,-21.4,+,2.9%
Cc1ccc(S(=O)(=O)N2CCCCC2CCNC(=O)C(=O)Nc2ccccc2F)cc1 (stereo unspecified),-6.4,0.5,-4.3,-4.9,4.9,94.5*,1.8%
CC1CCCN(C2=C(NS(=O)(=O)c3ccc(Cl)cc3)C(=O)c3ccccc3C2=O)C1 (stereo unspecified),4.8,1.0,-5.7,-55.9,55.9,46.9,/
O=C(Nc1ccc(NC(=O)c2cccs2)c(Cl)c1)c1ccco1,2.0,0.7,-10.8,-39.4,39.4,-2.5,/
O=C(C1CCCN1S(=O)(=O)c1ccc(Cl)s1)N1CCc2ccccc2C1 (stereo unspecified),/,/,/,/,/,-4.3,/
CCOC(=O)CNC(=O)N1CCC(CCC(=O)N(C)Cc2ccccc2)CC1,-2.5,0.1,8.5,-10.8,10.8,65.0*,4.3%
CCN1/C(=C/c2ccc3ccccc3[n+]2CCCS(=O)(=O)[O-])C=Cc2cc(C)ccc21,/,3.0,-7.8,-4.3,4.3,/,/
CCCN(CCC)CCCNC(=O)c1cc2c(-c3ccc(OC)c(OC)c3)nn(C)c2s1,3.2,-0.3,0.0,-14.1,14.1,36.1,/
Nc1nc(=S)c2ncn(C3OC(CO)C(O)C3O)c2[nH]1 (stereo unspecified),18.6,3.4,-13.3,14.3,-14.3,51.9*,-9.0%
CCOc1cc(CN2CCC(N3CCC(C(=O)NC4CC4)CC3)CC2)ccc1O,/,/,/,/,/,-1.7,/
CC(=O)c1c(C)[nH]c(C(=O)CSc2nnc(-c3ccco3)n2Cc2ccccc2)c1C,7.4,2.2,-3.3,-80.0,80.0*,58.1*,-0.6%

# Compound activity from PubChem BioAssay.
